Reference: ChEMBL document CHEMBL5705890, “Antitumor activity of an allosteric inhibitor of centromere-associated protein-E” (Proc Natl Acad Sci U S A, 2010)

Assays:
SH-4 = test: Anticancer activity against human SH-4 cells assessed as cell growth inhibition measured after 72 hrs by DAPI staining based analysis; format: functional
DLD-1 = test: Anticancer activity against human DLD-1 cells assessed as cell growth inhibition measured after 72 hrs by DAPI staining based analysis; format: functional
In short: (§1)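 Cells seeded, DAPI-stained DNA content of fixed cells read by imaging 24 h after seeding (T0), and again after a further 72 h exposure to a range of drug concentrations (T72). T72 values were normalized to T0. Curve fits gave the concentration producing 50% growth inhibition relative to T0 and Ymax (GI50).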

CESS = test: Anticancer activity against human CESS cells assessed as cell doubling measured for 72 hrs by DAPI staining based analysis; format: functional
RKO = test: Anticancer activity against human RKO cells assessed as cell growth inhibition measured after 72 hrs by DAPI staining based analysis; format: functional
SNB-19 = test: Anticancer activity against human SNB-19 cells assessed as cell growth inhibition measured after 72 hrs by DAPI staining based analysis; format: functional
CHL-1 = test: Anticancer activity against human CHL-1 cells assessed as cell growth inhibition measured after 72 hrs by DAPI staining based analysis; format: functional
In short: (§2)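 Cells were seeded, and DNA content at 24 h after seeding (T0) was read by imaging of fixed, DAPI-stained cells. Cells were then exposed to a range of drug concentrations for a further 72 h (T72) and DNA content was read again. T72 values were normalized to T0, and GI50 was taken from curve fits as the concentration giving 50% growth inhibition relative to T0 and Ymax.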

DU-4475 = test: Anticancer activity against human DU-4475 cells assessed as cell doubling measured for 72 hrs by DAPI staining based analysis; format: functional
D283 Med = test: Anticancer activity against human D283 Med cells assessed as cell growth inhibition measured after 72 hrs by DAPI staining based analysis; format: functional; in short: as §1
MES-SA = test: Anticancer activity against human MES-SA cells assessed as cell growth inhibition measured after 72 hrs by DAPI staining based analysis; format: functional
[1] = Anticancer activity against human MT-3 cells assessed as cell growth inhibition measured after 72 hrs by DAPI staining based analysis; format: functional
SAOS-2 = test: Anticancer activity against human SAOS-2 cells assessed as cell doubling measured for 72 hrs by DAPI staining based analysis; format: functional
HCT-15 = test: Anticancer activity against human HCT-15 cells assessed as cell growth inhibition measured after 72 hrs by DAPI staining based analysis; format: functional
[2] = Binding affinity to human CENP-E T183A/K184T mutant assessed as inhibition constant
C-4-II = test: Anticancer activity against human C-4-II cells assessed as cell doubling measured for 72 hrs by DAPI staining based analysis; format: functional
[3] = biological target: Centromere-associated protein E (Homo sapiens, UniProt Q02224); test: Inhibition of ATPase activity of C-terminal 6-his-tagged CENP-E (2 to 340 residues)(unknown origin) expressed in Escherichia coli BL21(DE3) in presence of ATP
UACC-257 = test: Anticancer activity against human UACC-257 cells assessed as cell doubling measured for 72 hrs by DAPI staining based analysis; format: functional
HCT-116 = test: Antitumor activity against human HCT-116 cells in xenograft model assessed as difference between median time to endpoint time of treated versus control group at 125 mg/kg; format: functional
LNCaP = test: Anticancer activity against human LNCaP cells assessed as cell growth inhibition measured after 72 hrs by DAPI staining based analysis; format: functional
MIA PaCa-2 = test: Anticancer activity against human MIA PaCa-2 cells assessed as cell growth inhibition measured after 72 hrs by DAPI staining based analysis; format: functional
DU-145 = test: Anticancer activity against human DU-145 cells assessed as cell doubling measured for 72 hrs by DAPI staining based analysis; format: functional
NCI-H1299 = test: Antitumor activity against human NCI-H1299 cells in xenograft model assessed as tumor growth delay at 125 mg/kg relative to control; format: functional
SHP77 = test: Anticancer activity against human SHP77 cells assessed as cell doubling measured for 72 hrs by DAPI staining based analysis; format: functional
CCF-STTG1 = test: Anticancer activity against human CCF-STTG1 cells assessed as cell growth inhibition measured after 72 hrs by DAPI staining based analysis; format: functional; in short: as §2
SK-OV-3 [4] = test: Antitumor activity against human SK-OV-3 cells in xenograft model assessed as difference between median time to endpoint time of treated versus control group at 62.5 mg/kg; format: functional
SK-N-FI = test: Anticancer activity against human SK-N-FI cells assessed as cell doubling measured for 72 hrs by DAPI staining based analysis; format: functional
CWR22R = test: Anticancer activity against human 22Rv1 cells assessed as cell doubling measured for 72 hrs by DAPI staining based analysis; format: functional
SW1088 = test: Anticancer activity against human SW1088 cells assessed as cell growth inhibition measured after 72 hrs by DAPI staining based analysis; format: functional
NCI-H2171 = test: Anticancer activity against human NCI-H2171 cells assessed as cell doubling measured for 72 hrs by DAPI staining based analysis; format: functional
RXF 393 = test: Anticancer activity against human RXF 393 cells assessed as cell growth inhibition measured after 72 hrs by DAPI staining based analysis; format: functional
DBTRG-05MG = test: Anticancer activity against human DBTRG-05MG cells assessed as cell growth inhibition measured after 72 hrs by DAPI staining based analysis; format: functional; in short: as §1
[5] = Anticancer activity against human CML-T1 cells assessed as cell growth inhibition measured after 72 hrs by DAPI staining based analysis; format: functional; in short: as §2
NCI-H295R = test: Anticancer activity against human NCI-H295R cells assessed as cell growth inhibition measured after 72 hrs by DAPI staining based analysis; format: functional
HCC 2998 = test: Anticancer activity against human HCC 2998 cells assessed as cell doubling measured for 72 hrs by DAPI staining based analysis; format: functional
BT-474 = test: Anticancer activity against human BT-474 cells assessed as cell growth inhibition measured after 72 hrs by DAPI staining based analysis; format: functional; in short: as §2
OV-90 = test: Anticancer activity against human OV-90 cells assessed as cell doubling measured for 72 hrs by DAPI staining based analysis; format: functional
NCI-H209 = test: Anticancer activity against human NCI-H209 cells assessed as cell growth inhibition measured after 72 hrs by DAPI staining based analysis; format: functional
RPMI-2650 = test: Anticancer activity against human RPMI-2650 cells assessed as cell doubling measured for 72 hrs by DAPI staining based analysis; format: functional
SNU-387 = test: Anticancer activity against human SNU-387 cells assessed as cell growth inhibition measured after 72 hrs by DAPI staining based analysis; format: functional
[6] = Anticancer activity against human SKO-007 cells assessed as cell doubling measured for 72 hrs by DAPI staining based analysis; format: functional
A204 = test: Anticancer activity against human A204 cells assessed as cell doubling measured for 72 hrs by DAPI staining based analysis; format: functional
SK-OV-3 [7] = test: Antitumor activity against human SK-OV-3 cells in xenograft model assessed as tumor growth delay at 62.5 mg/kg relative to control; format: functional

Sequence of Centromere-associated protein E (Q02224 whole entry, the tested form may be a part): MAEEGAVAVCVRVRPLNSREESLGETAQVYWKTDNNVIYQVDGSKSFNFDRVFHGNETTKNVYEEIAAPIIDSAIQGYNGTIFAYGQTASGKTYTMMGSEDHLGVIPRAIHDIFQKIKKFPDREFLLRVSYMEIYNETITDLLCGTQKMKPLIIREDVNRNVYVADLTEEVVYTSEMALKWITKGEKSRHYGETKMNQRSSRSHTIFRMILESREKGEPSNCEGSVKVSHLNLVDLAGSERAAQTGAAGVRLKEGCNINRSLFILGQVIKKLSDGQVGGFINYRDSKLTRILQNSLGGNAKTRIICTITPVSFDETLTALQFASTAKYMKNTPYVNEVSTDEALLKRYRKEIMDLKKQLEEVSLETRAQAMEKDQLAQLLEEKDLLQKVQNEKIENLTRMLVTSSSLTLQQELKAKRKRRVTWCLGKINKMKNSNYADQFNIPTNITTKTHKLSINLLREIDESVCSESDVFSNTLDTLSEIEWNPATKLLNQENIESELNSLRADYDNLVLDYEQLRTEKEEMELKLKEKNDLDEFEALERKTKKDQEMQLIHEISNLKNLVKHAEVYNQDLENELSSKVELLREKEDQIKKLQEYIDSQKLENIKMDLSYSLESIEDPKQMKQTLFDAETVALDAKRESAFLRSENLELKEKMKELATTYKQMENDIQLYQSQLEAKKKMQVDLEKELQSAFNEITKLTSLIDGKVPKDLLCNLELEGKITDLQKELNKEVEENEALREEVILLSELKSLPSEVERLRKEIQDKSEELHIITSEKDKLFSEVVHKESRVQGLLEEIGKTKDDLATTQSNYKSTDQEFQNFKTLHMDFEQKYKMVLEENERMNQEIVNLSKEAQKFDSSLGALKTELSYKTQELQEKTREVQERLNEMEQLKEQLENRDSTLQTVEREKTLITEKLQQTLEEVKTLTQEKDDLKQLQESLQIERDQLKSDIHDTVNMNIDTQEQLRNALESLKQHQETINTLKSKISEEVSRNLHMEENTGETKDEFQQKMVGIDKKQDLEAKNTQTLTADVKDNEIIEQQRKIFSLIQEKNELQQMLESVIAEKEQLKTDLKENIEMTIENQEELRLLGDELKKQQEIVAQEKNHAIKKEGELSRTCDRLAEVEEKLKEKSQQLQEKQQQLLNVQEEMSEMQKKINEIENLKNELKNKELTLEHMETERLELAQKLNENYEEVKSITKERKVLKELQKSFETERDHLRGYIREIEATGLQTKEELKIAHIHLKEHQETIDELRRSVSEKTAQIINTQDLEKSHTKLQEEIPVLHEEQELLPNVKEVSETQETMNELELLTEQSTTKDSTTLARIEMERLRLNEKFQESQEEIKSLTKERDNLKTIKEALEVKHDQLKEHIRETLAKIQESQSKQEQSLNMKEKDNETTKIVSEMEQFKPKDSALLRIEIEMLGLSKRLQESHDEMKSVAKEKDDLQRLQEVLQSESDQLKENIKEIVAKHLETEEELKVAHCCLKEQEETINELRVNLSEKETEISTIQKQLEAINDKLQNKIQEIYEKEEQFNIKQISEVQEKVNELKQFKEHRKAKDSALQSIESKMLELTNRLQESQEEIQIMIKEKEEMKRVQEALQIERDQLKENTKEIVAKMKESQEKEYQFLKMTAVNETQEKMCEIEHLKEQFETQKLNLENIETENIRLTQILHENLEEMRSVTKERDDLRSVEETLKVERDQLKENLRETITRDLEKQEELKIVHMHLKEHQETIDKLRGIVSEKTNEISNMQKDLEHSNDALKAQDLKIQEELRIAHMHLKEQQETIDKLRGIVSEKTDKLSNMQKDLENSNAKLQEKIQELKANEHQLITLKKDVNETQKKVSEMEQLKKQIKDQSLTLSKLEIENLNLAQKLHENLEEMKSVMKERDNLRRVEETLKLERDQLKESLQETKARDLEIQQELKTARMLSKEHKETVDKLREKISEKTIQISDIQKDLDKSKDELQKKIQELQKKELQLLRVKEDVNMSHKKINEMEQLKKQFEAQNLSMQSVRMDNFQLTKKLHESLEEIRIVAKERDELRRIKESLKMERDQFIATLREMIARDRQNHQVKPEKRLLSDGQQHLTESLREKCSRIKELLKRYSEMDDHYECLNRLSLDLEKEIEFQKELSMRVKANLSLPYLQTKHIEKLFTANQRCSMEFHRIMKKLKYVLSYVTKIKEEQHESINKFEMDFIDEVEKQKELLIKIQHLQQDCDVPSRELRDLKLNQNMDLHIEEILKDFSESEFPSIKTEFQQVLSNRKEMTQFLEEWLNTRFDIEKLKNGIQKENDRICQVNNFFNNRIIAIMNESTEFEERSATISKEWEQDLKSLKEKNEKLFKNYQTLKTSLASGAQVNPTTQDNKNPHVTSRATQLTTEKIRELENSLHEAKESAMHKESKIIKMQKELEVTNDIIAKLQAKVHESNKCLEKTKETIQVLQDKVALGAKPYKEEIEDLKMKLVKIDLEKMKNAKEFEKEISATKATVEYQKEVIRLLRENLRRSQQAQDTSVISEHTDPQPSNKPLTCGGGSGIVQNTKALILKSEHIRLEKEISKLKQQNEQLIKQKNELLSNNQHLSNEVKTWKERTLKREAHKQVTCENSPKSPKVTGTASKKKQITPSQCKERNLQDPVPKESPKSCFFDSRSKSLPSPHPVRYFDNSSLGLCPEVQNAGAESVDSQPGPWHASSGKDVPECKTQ

GI50 (DLD-1): 0.06 µM | GI50 (HCT-15): 0.151 µM | Ki [2]: 0.011 µM | IC50 [3]: 2.08 µM | GI50 (LNCaP): 0.076 µM | GI50 (MIA PaCa-2): 0.023 µM | GI50 (SW1088): 0.032 µM | GI50 (NCI-H295R): 0.298 µM | GI50 (BT-474): 0.11 µM | GI50 (NCI-H209): 0.02 µM | GI50 (SNU-387): 0.032 µM
Structure (SMILES): CC(C)Oc1ccc(C(=O)N[C@H](CNC(=O)CN(C)C)Cc2ccc(-c3cn4cccc([C@H](C)O)c4n3)cc2)cc1Cl [GSK-923295A]
GI50 (SH-4): 0.044 µM | Activity (CESS): 1.39 | GI50 (RKO): 0.053 µM | GI50 (SNB-19): 0.028 µM | GI50 (CHL-1): 0.024 µM | Activity (DU-4475): 2.05 | GI50 (D283 Med): 0.028 µM | GI50 (MES-SA): 0.065 µM | GI50 [1]: 0.041 µM | Activity (SAOS-2): 1.5 | Activity (C-4-II): 2.42 | Activity (UACC-257): 1.79 | Time (HCT-116): 10.4 days | Activity (DU-145): 2.25 | Activity (NCI-H1299): 76% | Activity (SHP77): 2.04 | GI50 (CCF-STTG1): 0.024 µM | Time (SK-OV-3 [4]): 71.6 days | Activity (SK-N-FI): 1.24 | Activity (CWR22R): 2.46 | Activity (NCI-H2171): 1.39 | GI50 (RXF 393): 0.032 µM | GI50 (DBTRG-05MG): 0.017 µM | GI50 [5]: 0.013 µM | Activity (HCC 2998): 2.76 | Activity (OV-90): 1.87 | Activity (RPMI-2650): 3 | Activity [6]: 1.01 | Activity (A204): 1.46 | Activity (SK-OV-3 [7]): 194%
